Experimental data taken from the RNAGym collection of RNA variant scans (doi:10.1126/science.aae0568).
Variants at the floor of the assay were thinned out.

B1: tRNA (parent)
chain: GUUCCGUUGGCGUAAUGGUAACGCGUCUCCCUCCUAAGGAGAAGACUGCGGGUUCGAGUCCCGUACGGAACG

Variants of: B1
Assay: yeast fitness relative to wild type (ratio to wild type); higher = fitter; tRNA-Arg(CCU), competitive growth, 37 C, YPD
Method in brief: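 Amplicons of the tRNA-Arg(CCU) gene were sequenced, 100-nucleotide paired-end, from the start population and from each end population of a pooled yeast competition. The competition, in six parallel replicates, lasted 24 hours in YPD at 37°C. Fitness relative to wild type was calculated from changes in genotype frequencies. Genotypes had to have ≥ 100 starting reads, and estimates < 0.5 were set to 0.5.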

Row | Variant | yeast fitness
1 | GUUCCGUUGGCGUAAUGGUGACGCGUCUCCCUCCUAAGGAGAGGACGGCGGGUUCGAGUCCCGGACGGAACG [A20G A43G U47G U64G] | ≤ 0.5
2 | GUUCCGUUGGCGUAAUGGUAGUGCGUCUCCCUCCUAAGGAGAAGACUGCGGGUUCGAGUCCCGUACGGAUCG [A21G C22U A70U] | 0.619
3 | GUUCUGAUGGCGUAAUGGUAACGCGUCACCCUCCUAAGGAGAAGACUGUGGGUUCGAGUCCCGUACGGAACG [C5U U7A U28A C49U] | ≤ 0.5
4 | GUUCCGUUGGCGUCAUGGUAACGCGUCUCCCUCCUAAGGAGAAGACUGCGGGUUCGAGUCCCGUACUGAACG [A14C G67U] | 0.678
5 | GUUCCGUUGGCGUAAUGGUAACGCGUUGCCCUGCUGAGGAGAAGACUGCGGGUUCGAGUCCCGUACGGAACG [C27U U28G C33G A36G] | ≤ 0.5
6 | GUUUCGUUAGCGUAAUGGUAACGCGUCUCCCUCCUAAGGAGAAGACUGCGGGUUCGAGUCCCGUACGAAACG [C4U G9A G68A] | 0.968
7 | GUUCCGUUGGAGUAAUGGUAACGCGUCUCCCAUCUAAGGAGAAGACUGCGGGUUCGAGUCCCGUAAGGAACG [C11A U32A C33U C66A] | ≤ 0.5
8 | GUUCCGUUGGCAUAAUGGUAACGCGUCUACCUCCUAAGGAGAAGACUGCGGGUUCGAGUCCCGUACCGAACG [G12A C29A G67C] | ≤ 0.5
9 | GUUCCGUUGGCGUAAUGGUAGCGCGUCUCCCUCCUAAGGAGAAGACUGCGGGUGCGAGUCCCGUACGGAACG [A21G U54G] | 0.575
10 | GUUCCGUUGGCGUAAUGGUAACGCGUCUCCCACCUAAGGGGAAGACUGCAGGUUCGAGUCGCGUACGGAACG [U32A A40G G50A C61G] | 0.787
11 | GCUCCGUUGGCGUAAUGGUAACGGGUCUCUCUCCUAAGGAGAAGACUGCGGGUUCGAGUCCUGUACGGAACG [U2C C24G C30U C62U] | ≤ 0.5
12 | GUUCCGUUGGCGUCAUGGUAACGCCUCUCCCUCCUAAGGAGAAGACAGCGGGUUCGAGUCCCGUACGGAACG [A14C G25C U47A] | 0.608
13 | GUUCCGUUGGCGUAAUGGUAACGGGUCUCCUUGCUAAGGAGCUGACUGCGGGUUCGAGUCCCGUACGGAACG [C24G C31U C33G A42C A43U] | 0.574
14 | GUUUCGUUGGAGUAAUGGUAACGCGUCUCCCUCCUACGGAGAAGACUGCGGGUUCGGGUCCCGUACGGAACG [C4U C11A A37C A57G] | ≤ 0.5
15 | GUUCCGUUGGCGUAAUGGUCACGCAUCUCCGUUUUAAGGACAAGACUGCGGGUUCGGGUCCCGUACGGAACG [A20C G25A C31G C33U C34U G41C A57G] | ≤ 0.5
16 | GUUCCGUUGGCGUUAUGGUAACGCGUCUCCCUCCUAACGAGAAGACUGCGGGUUCGAGUCCAGUACCGAACG [A14U G38C C62A G67C] | ≤ 0.5
17 | GUUCUGUUGGCGUAAUGGUAACGCGUCUCCCUCCUAAGGAGAGGGCUGCGGGUUCGAGUCCCGUACGGAACG [C5U A43G A45G] | 0.669
18 | GUUCCGUUCGCGUAAUGGUAACGCGUCUCCCUCCUAAAGAGAAGACUGCGGGUUCGCGUCCCGUACGGAACG [G9C G38A A57C] | ≤ 0.5
19 | GUUCCGUUGGCGUAAUGGUUACGCGUCUCCCUCCUAAGGCGUAGACUGCGGGUUCGAGUCCCGUACGGAACG [A20U A40C A42U] | ≤ 0.5

Row | Variant | yeast fitness
20 | GUUGCGUUGGGGUAAUGGUAACGCGUCUCCCUCCUAAGGAGAAGACAGUGGGUUCGAGUCCCGUACGGAACG [C4G C11G U47A C49U] | ≤ 0.5
21 | GUUCCGUUGGCGUAUUGGUAACGCGUCUCCCUGCUAAGGAGAAGACUGCGGGUUCGAGUCCGGUACGGAACG [A15U C33G C62G] | 0.602
22 | GUUCCGUUGGCGUAAUGGUAAGGCGUCUCCCUCCUAAGGAGAAGACUGCGCGUUCGAGUCCCGUACGGAACG [C22G G51C] | 0.738
23 | GUUCCGUUGGCGUAAUGGUAACGCGUCUGCCUUCCAAAGAGAAGACUGCGGGUUCGAGUCCCGUACGGAACG [C29G C33U U35C G38A] | ≤ 0.5
24 | GUUCGGUUGGCGUCAUGGUAACGCGUCUCCCUCCUCAGGAGAAGCCUACGGGUUCGAGUCCCGUACGGAACG [C5G A14C A36C A45C G48A] | ≤ 0.5
25 | GAUCGGUUGGCGUAAUGGUAACGCGUCUCCUUCCUAAGGAGAAGACUGCGGGUUCGAGUCCCGUAUGGAACG [U2A C5G C31U C66U] | ≤ 0.5
26 | GUUCCGUUGGCCUAAAGGUAACGCGACUCCCUCCUAAGGAGAAGACUGCGGGUUCGAGUCCCGUACUGAACG [G12C U16A U26A G67U] | ≤ 0.5
27 | GUUCCGUUGGCGUAAUGCUAACGCAUCUCCCUCCUAACGAAAAGACUGCGGGUUCGAGUCCCGUACGGAACG [G18C G25A G38C G41A] | ≤ 0.5
28 | GUUACGUUGGCGUAGUAGUAACGCGUCUCCCUUCUAAGGAGAAGACUGCGGGUUCGUGCCCCGUACGGAACG [C4A A15G G17A C33U A57U U59C] | ≤ 0.5
29 | GUUCCGUUGGCGUAAUGGUAACGCGUCUUCCUCUUAAGAAGAAGACUGCGGGUUCGAAUUCCGUACGGAACG [C29U C34U G39A G58A C60U] | ≤ 0.5
30 | GUCCCGCUGGCGUAAUGGUAACGCGUCUCCCUCCCAAGGAGAAGACUGCGGGUUCGAGUCCCGUACGGAACG [U3C U7C U35C] | 0.505
31 | GUUCCGUUGGCGUAAUGGUAACGCGUGUCCCUCCUACGGAGAAGACUGCGGGUUCGAGUCCCGUACGGAACG [C27G A37C] | 0.911
32 | GUUCCGUUGGCGUAAUGGUAACGCGACUCCCUCCGAUGGAGAAGACUGCGGGUUCCAGUCCCGUGCGGAACG [U26A U35G A37U G56C A65G] | ≤ 0.5
33 | GUUCCGUUGGCGUAAUGGUAACGCGUCUCCUUCCUAAGGGGAAGAGUGCGGGUUCGAGUCCCGUGCGGAACG [C31U A40G C46G A65G] | ≤ 0.5
34 | GUUCCGUUGGCGUAAUGGUAACGGGUCUCCCUCCUAAGGAGAAGACUGCGGGUUGGAGUCCCGUACGGAACG [C24G C55G] | 0.649
35 | GCUCCGUUGGCGUAAUGGUAACGCGCCUCCCUCCUAAGGAGAAGACUACGGGUUCGAGUCCCGUACGGAACG [U2C U26C G48A] | 0.663
36 | GUUCGGUUCGCGUCAUGGUAACGCGUCUCCCUCCUAAGGAGAAGACUGCGGGUUCGAGUCCCGUACGGAACG [C5G G9C A14C] | ≤ 0.5
37 | GUUCCGUUGGCGUAAUGCUAACGCGUCUCCCUCCUAAGGAGAAGACUGCGGGUUCGAGUUCCGUACGGAUCG [G18C C60U A70U] | ≤ 0.5
